Data from ChEMBL document CHEMBL2021925, “In vitro antimycoplasmal activity of Citrus bergamia essential oil and its major components” (2012).

How the values were obtained:
Metamycoplasma hominis = test: Antimycoplasmal activity against Mycoplasma hominis PG21 after 24 to 48 hrs by broth microdilution method; format: functional
How it was run: (§1)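 Strains were grown in SP-4 broth and stored frozen at -80 C until testing. Broth microdilution with agent concentrations expressed as % v/v. MIC was the lowest concentration preventing the broth colour change when the growth-control tube changed: pH falling from 7.5 to 7.0 for M. fermentans, rising from 6.0 to 6.5 for M. hominis. Incubation was 24–48 h. Each strain was tested six times, plus six more times on different days. Growth and sterility controls were included.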

Mycoplasma fermentans = test: Antimycoplasmal activity against Mycoplasma fermentans Pg18 after 24 to 48 hrs by broth microdilution method; format: functional, Mycoplasmopsis fermentans; how it was run: as §1
[1] = tested on: Mycoplasmoides pneumoniae; test: Antimycoplasmal activity against Mycoplasma pneumoniae M129 after 3 to 5 days by broth microdilution method

MIC50 (Metamycoplasma hominis) [%v/v]	MIC90 (Metamycoplasma hominis) [%v/v]	MIC90 (Mycoplasma fermentans) [%v/v]	MIC90 [1] [%v/v]	Compound
4	8	1	0.03	C=C(C)[C@H]1CC=C(C)CC1 [D-LIMONENE]
1	1	0.06	0.015	C=CC(C)(O)CCC=C(C)C (configuration not stated) [LINALOOL]
0.015	0.015	0.12	0.015	C=CC(C)(CCC=C(C)C)OC(C)=O (configuration not stated) [LINALYL ACETATE]
